RanGTP-Imp inh = disruptors of Ran-importin-beta complex formation – biochemical, FRET, CFP-Ran, YFP-importin-beta, homogeneous, primary screen; cell-free CFP-Ran/YFP-importin-beta FRET ratio; inhibition, % (no concentration beside the values); 300,000 compounds, 1.1% hits;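 active = more than half of the replicate wells show a fall in the fluorescence ratio signal beyond about 16%, limit read from the data, passing the limit was not always enough; inconclusive = exactly half of the replicate wells pass the set limit; inactive = fewer than half of replicates pass the limit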;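 note: 0% = DMSO wells and 100% = Ran loaded with GDP instead of GTP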
Hck-Nef inh = inhibitors of human Hck kinase activated by Nef; P08631; Recombinant Hck-YEEI plus Nef, Z-Lyte FRET kinase assay; inhibition, % at 20 µM; 220,000 compounds, 0.68% hits;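 active = Hck-Nef kinase inhibition above about 50%, limit read from the data; inactive = inhibition below that limit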;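 note: 0% = DMSO with Hck plus Nef and 100% = Hck alone without Nef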
Target sequence (P08631 whole entry, looked up): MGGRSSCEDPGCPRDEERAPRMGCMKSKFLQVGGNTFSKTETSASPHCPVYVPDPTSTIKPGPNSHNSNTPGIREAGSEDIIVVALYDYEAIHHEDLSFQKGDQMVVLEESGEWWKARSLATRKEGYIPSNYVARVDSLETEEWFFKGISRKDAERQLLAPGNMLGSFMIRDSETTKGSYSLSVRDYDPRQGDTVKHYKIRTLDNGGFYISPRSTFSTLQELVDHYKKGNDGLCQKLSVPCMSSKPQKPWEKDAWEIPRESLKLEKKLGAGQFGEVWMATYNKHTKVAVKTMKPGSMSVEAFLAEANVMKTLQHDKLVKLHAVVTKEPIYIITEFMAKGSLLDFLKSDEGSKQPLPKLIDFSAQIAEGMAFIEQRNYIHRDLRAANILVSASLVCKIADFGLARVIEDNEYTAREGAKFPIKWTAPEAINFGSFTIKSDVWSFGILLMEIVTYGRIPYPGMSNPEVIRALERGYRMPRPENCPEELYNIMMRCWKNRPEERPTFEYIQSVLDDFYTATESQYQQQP
Runt-SMMHC FRET = Runt domain-CBFb-SMMHC interaction inhibition | Q01196+Q13951 | Cerulean-Runt/Venus-CBFb-SMMHC FRET ratio 530/480, 1 h | inhibition, % at 20 µM | 220,000 compounds, 0.74% hits | AID 1434;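 active = mean inhibition across duplicate retests at 20 µM reaching about 50%, limit read from the data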;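 note: 0% = DMSO wells and 100% = wells with excess untagged CBFb-SMMHC; inhibitors lower the FRET ratio by blocking Runt binding to CBFb-SMMHC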
Runt-CBFb FRET = inhibitors of human RUNX1 Runt domain binding to CBFb; 220,000 compounds, 0.46% hits; inhibition, % at 20 µM; AID 1496; Cerulean-Runt/Venus-CBFb FRET ratio 530/480, 1 h;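 active = inhibition over about 50% at 20 µM in the single-dose screen, limit read from the data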;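 note: 0% = DMSO wells and 100% = excess unlabeled CBFb competitor control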
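test system = Cerulean-tagged RUNX1 Runt domain (FRET donor) fusion protein | reagent = Venus-CBFb binding partner, 100 nM | incubation = protein complex preformed 1 h, compound exposure 1 h, room temperature, dark | detection = FRET fluorescence | read-out basis = loss of energy transfer signal | controls = 5 µM unlabeled CBFb as full-inhibition high control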
Active calls of the source: *. Shown are actives, neighbours in structure and some others; about 1.9% of the full set was active somewhere.

Results for CC1Cc2ccccc2N1S(=O)(=O)c1cccc(C(=O)NCCCn2ccnc2)c1 (stereo unspecified) ?
RanGTP-Imp inh: 12; Hck-Nef inh: 5; Runt-SMMHC FRET: 0; Runt-CBFb FRET: 1

How did O=C1NC2=C(C(=O)CCC2)C(c2ccccc2Cl)N1 (stereo unspecified) do in these assays?
RanGTP-Imp inh: -5

How did CCc1ccc(C2C(C#N)=C(N)SC(N)=C2C#N)s1 do in these assays?
RanGTP-Imp inh: 10; Hck-Nef inh: 26; Runt-SMMHC FRET: 25; Runt-CBFb FRET: 24

Results for CCSc1nc(N2CCOCC2)c2c(c1C#N)CC(C)(C)N(C)C2 ?
RanGTP-Imp inh: -3; Hck-Nef inh: 0; Runt-SMMHC FRET: 91*; Runt-CBFb FRET: 95*

What do the screens show for `COc1ccc(CN2CCN(c3nc4ccccc4s3)CC2)cc1`?
RanGTP-Imp inh: -3

Results for COc1ccc(/C(O)=C2/C(=O)C(=O)N(CCN3CCOCC3)C2c2ccccn2)cc1 (stereo unspecified) ?
Hck-Nef inh: -1; Runt-SMMHC FRET: 8; Runt-CBFb FRET: 6

Results for COc1ccc2nc(Cl)cc(Cl)c2c1 ?
RanGTP-Imp inh: 0; Hck-Nef inh: 19; Runt-SMMHC FRET: -3; Runt-CBFb FRET: 0

What do the screens show for `CC1CCCCN1CCCNc1ccc(C(CC(N)=O)NC(=O)Cc2cccc3ccccc23)cc1[N+](=O)[O-]` (stereo unspecified)?
RanGTP-Imp inh: 30*

What do the screens show for `Cc1ccsc1C1NC(=O)c2c(sc3c2CCN(C)C3)N1` (stereo unspecified)?
RanGTP-Imp inh: 132*; Hck-Nef inh: 5; Runt-SMMHC FRET: 73*; Runt-CBFb FRET: 106*

Results for Cn1c2ccccc2c(=O)c2cc(C#Cc3ccc(N)cc3)ccc21 ?
RanGTP-Imp inh: 50*

Results for Cn1c(=O)c2c(nc(Br)n2CCSc2ncccn2)n(C)c1=O ?
RanGTP-Imp inh: 25*; Hck-Nef inh: -23; Runt-SMMHC FRET: -2; Runt-CBFb FRET: 0

How did Nc1nnc(-c2cc3c(ccc4ccccc43)oc2=O)s1 do in these assays?
Hck-Nef inh: 6; Runt-SMMHC FRET: 92*; Runt-CBFb FRET: 20

Results for NC(=O)c1c(NC(=O)c2c(F)cccc2F)sc2c1CCN(Cc1ccccc1)C2 ?
RanGTP-Imp inh: 163*

Results for Nc1nc2ncc(CNc3ccc(C(=O)N[C@@H](CCC(=O)O)C(=O)O)cc3)nc2c(=O)[nH]1 ?
RanGTP-Imp inh: 4

Results for Cc1ccc2nc(=O)c(NNc3ccccc3)cnc2c1 ?
Hck-Nef inh: 94*; Runt-SMMHC FRET: 1; Runt-CBFb FRET: -3

How did COC(=O)c1ccccc1SCc1csc(C)n1 do in these assays?
RanGTP-Imp inh: -5

What do the screens show for `COc1ccc(S(=O)(=O)N2CCCC(N(C)CCc3ccccc3)C2)cc1OC` (stereo unspecified)?
RanGTP-Imp inh: 5

How did CC(C)C(C(=O)O)N1C(=O)/C(=C/c2cccn2C)SC1=S (stereo unspecified) do in these assays?
Hck-Nef inh: 3; Runt-SMMHC FRET: -68; Runt-CBFb FRET: -44

How did CC(C)Sc1nc(-c2cccs2)nc2c1c(=O)n(C)c(=O)n2C do in these assays?
Hck-Nef inh: 53*; Runt-SMMHC FRET: -4; Runt-CBFb FRET: 0

How did Cc1ccc2oc(=O)c3cc(C(=O)NCCN4CCN(C)CC4)sc3c2c1 do in these assays?
RanGTP-Imp inh: 27*; Hck-Nef inh: 4; Runt-SMMHC FRET: 0; Runt-CBFb FRET: 2

What do the screens show for `CN1CCc2c(sc(N)c2C(N)=O)C1`?
RanGTP-Imp inh: 86*; Hck-Nef inh: 1; Runt-SMMHC FRET: 143*; Runt-CBFb FRET: 101*

How did O=c1n(Cc2ccccc2F)c2ccccc2n1Cc1ccccc1F do in these assays?
RanGTP-Imp inh: 4; Hck-Nef inh: 8; Runt-SMMHC FRET: -3; Runt-CBFb FRET: -1

Results for O=C(Nc1cccc(/C=C/c2ccccn2)c1)c1cc(Cl)ccn1 ?
RanGTP-Imp inh: -4

What do the screens show for `CCOc1ccc(C2C(C#N)=C(N)SC(N)=C2C#N)cc1OCC`?
RanGTP-Imp inh: 33*; Runt-SMMHC FRET: 27; Runt-CBFb FRET: 12

Results for O=C(Nc1ccccc1)c1ccc2nc(-c3ccco3)c(-c3ccco3)nc2c1 ?
RanGTP-Imp inh: 36*; Hck-Nef inh: 10; Runt-SMMHC FRET: -31; Runt-CBFb FRET: 1

Results for O=C(CSc1nnc(-c2ccc(F)cc2)o1)Nc1ccc(S(=O)(=O)N2CCCCCC2)cc1 ?
RanGTP-Imp inh: 4; Hck-Nef inh: 9; Runt-SMMHC FRET: -1; Runt-CBFb FRET: -2

How did Cc1c(Br)c(=O)oc2c(C)c(O)ccc12 do in these assays?
RanGTP-Imp inh: 33*; Hck-Nef inh: 39; Runt-SMMHC FRET: 73*; Runt-CBFb FRET: 48

How did Cc1ccc(CNc2ccc3c(c2)ncn3C)cc1 do in these assays?
RanGTP-Imp inh: 16*; Hck-Nef inh: 1; Runt-SMMHC FRET: 7; Runt-CBFb FRET: 21

Results for COc1ccc(CN(Cc2ccc(OC)cc2)S(=O)(=O)c2ccc(-n3cnnn3)c(C)c2)cc1 ?
RanGTP-Imp inh: 27*; Hck-Nef inh: 11; Runt-SMMHC FRET: -1; Runt-CBFb FRET: -2

Results for Nc1cccc2c1C(=O)N(C(=O)c1cccc(S(=O)(=O)N3CCCCCC3)c1)C2=O ?
RanGTP-Imp inh: 19*; Hck-Nef inh: -19; Runt-SMMHC FRET: 62*; Runt-CBFb FRET: 12

How did Cc1ccc2nc(SC(C(=O)c3ccccc3)c3ccccc3)nc(C)c2c1 (stereo unspecified) do in these assays?
RanGTP-Imp inh: 0; Hck-Nef inh: 0; Runt-SMMHC FRET: 1; Runt-CBFb FRET: -2

How did CCC(C)n1c(=N)c(C#N)cc2c(=O)n3ccccc3nc21 (stereo unspecified) do in these assays?
RanGTP-Imp inh: 177*; Hck-Nef inh: 29; Runt-SMMHC FRET: 95*; Runt-CBFb FRET: 92*

How did Cc1cc2nc3ccc(N(C)C)cc3nc2cc1N do in these assays?
RanGTP-Imp inh: -1

How did Cc1noc(C(=O)NCC2CCCO2)c1Cl (stereo unspecified) do in these assays?
RanGTP-Imp inh: 23*

How did CCNC(=O)/C(C#N)=C/c1c(N2CCN(c3ccccc3)CC2)nc2c(C)cccn2c1=O do in these assays?
RanGTP-Imp inh: 20*

Results for COc1ccc(Nc2nc(N)nc(CSC(=S)N3CCCCC3C)n2)cc1 (stereo unspecified) ?
RanGTP-Imp inh: 5; Hck-Nef inh: 16; Runt-SMMHC FRET: -2; Runt-CBFb FRET: 1

Results for O=C1NC2(CCSC2)C(=O)N1CC(=O)N(Cc1ccccc1)C1CCS(=O)(=O)C1 (stereo unspecified) ?
RanGTP-Imp inh: 1; Hck-Nef inh: -4; Runt-SMMHC FRET: 1; Runt-CBFb FRET: 1

Results for NC(=S)c1cc2cc(Br)ccc2oc1=O ?
RanGTP-Imp inh: 3; Hck-Nef inh: -1; Runt-SMMHC FRET: -7

Screening data (PubChem)
